Results: PubChem BioAssay
Values without a mark were called inactive. Results filed as inconclusive are left out. Activity calls are given as the source filed them.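 Rule for the calls, unless noted: active = RAM network inhibition above 8.4% in each of two replicates, 3 SD over the compound average; inconclusive = above 8.4% inhibition in only one replicate; inactive = 8.4% inhibition or less in each replicate.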

Tests used:
[1] = OD615 S. cerevisiae growth inhibition, permissive medium, pilot counter-assay, permissive growth control for S. cerevisiae lifespan shortening project (AID 705;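 active = growth inhibition above 25% in both replicates, a cutoff set 3 SD above the mean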); conditions: OD615, 24 h, at 10 µM, hits give high values
Outline: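 Material: engineered DeaD yeast; compound dosing: one dose 10 µM, DMSO 0.25% final; measure: yeast growth inhibition indicated by reduced 24 h OD615; detection: OD615 turbidity read; incubation: cells pre-grown 4 h, then 24 h compound exposure, 30 °C humidified; medium: permissive synthetic complete medium with raffinose and galactose carbon sources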

[2] = Restrictive medium S. cerevisiae growth inhibition, OD615, pilot screen of yeast lifespan reduction project, restrictive growth control (AID 706;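 active = growth inhibition above a set limit, 3 SD over mean compound inhibition, in both replicates, cut at about 43% in these data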;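 note: modified DeaD lifespan yeast strain shifted to restrictive glucose medium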); conditions: OD615, 48 h, at 10 µM, hits give high values
Outline: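 material = engineered S. cerevisiae DeaD strain | medium = glucose-based CSMM-D restrictive medium | times = 4 h pre-incubation, 48 h exposure at 30 °C | technique = OD615 absorbance reading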

[3] = viability gain of MRP-1-high H69AR cells under doxorubicin, pilot screen, MRP-1 activator project, CellTiter-Glo, duplicate (AID 807;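 active = viability increase at or above a cutoff of the median across tested compounds plus 3 SD, cut at about 8.5% in these data, passing the limit was not always enough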;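 note: compound pretreatment 18-22 h then 72 h combined with doxorubicin; 0% = doxorubicin alone and 100% = vehicle without doxorubicin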); conditions: H69AR viability with doxorubicin, CellTiter-Glo luminescence; at 10 µM; hits give high values
[4] = growth suppression of beta-catenin knockout HCT116, pilot screen, human colon tumor cells (AID 823;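 active = cell viability at or below a set limit in both duplicate runs, the limit being the all-compound median minus 4 SD, cut at about 23% in these data, passing the limit was not always enough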;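 note: 0% = wells killed by 20 µM Hyamine and 100% = untreated DMSO cell wells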); conditions: CellTiter-Glo, 60 h, at 10 µM, hits give low values
[5] = growth suppression of PTEN-deleted HCT116, pilot screen, cell-based, HCT116 clonal line, CellTiter-Glo (AID 824;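 active = viability at or below 27.92% in each of two runs, the all-compound median minus 4 SD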;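 note: 0% = 20 µM Hyamine control and 100% = vehicle cell control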); conditions: 60 h, at 10 µM, hits give low values
[6] = inhibitors of the yeast RAM network, pilot screen, dse1pr::URA3 reporter, 5-FOA selection (AID 869;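 active = inhibition over a set limit, the all-compound mean plus 3 SD, in both replicate runs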;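 note: 0% = DMSO wells with no growth and 100% = 10 µM 1-NA-PP1 with full growth; RAM network block rescues cells from 5-FOA so hits raise OD615 growth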); conditions: S. cerevisiae dse1pr::URA3 5-FOA growth, OD615, 2 d; at 10 µM; hits give high values; strain carries analog-sensitive mutant Cbk1 kinase
[7] = RAM signaling pathway blockade in yeast – S. cerevisiae, Pdr1DBD-CYC8 efflux-inhibited sensitized strain, primary screen (AID 1298);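 note: 0% = DMSO untreated cells without growth and 100% = 10 µM 1-NA-PP1 full growth; higher means more yeast growth rescued from 5-FOA killing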; conditions: S. cerevisiae cbk1-as DSE1-URA3 strain, 5-FOA growth OD615, 2 d; at 50 µM; hits give high values

SMILES	growth inhibition [1]	growth inhibition [2]	viability increase [3]	viability [4]	viability [5]	inhibition [6]	RAM network inhibition [7]
O=C(c1ccccc1NS(=O)(=O)c1cccs1)N1CCCC1	-1.34%	3.17%	-0.63%	93.1%	94.1%	1.84%	1.28%
CCOC(=O)N1CCN(C(=O)CS(=O)Cc2nc(-c3ccc(C)cc3)oc2C)CC1 (stereo unspecified)	-5.11%	7.44%	-1.59%	89.3%	92.1%	1.68%	7.07%
C1CCC(Nc2nnnn2C2CCCCC2)CC1	-16.8%	-16.1%	-2.17%	90.4%	92.5%	1.41%	3.33%
Cc1ccsc1-c1nc(CSCC(=O)NCc2ccc3c(c2)OCO3)c(C)o1	-9.04%	2.91%	-0.27%	87.2%	84%	0.83%	9.63%
N#CCc1ccc(NS(=O)(=O)c2ccc(N3CCCC3=O)cc2)cc1	-10.7%	-7.71%	-0.69%	89.8%	88%	2.58%	0.32%
CCOC(=O)c1ccc(N2C(=O)CC(SCC(N)C(=O)OCC)C2=O)cc1 (stereo unspecified)	-4.09%	-7.37%	-2.49%	102%	85.6%	1.47%	3.7%
CCSC1=C(C#N)C(c2ccccc2C)CC(=O)N1 (stereo unspecified)	-9.12%	-23.4%	-2.22%	92.5%	87.7%	1.98%	4.78%
Cc1ccccc1NC(=O)CC1SC(=NC2CCCCC2)NC1=O (stereo unspecified)	-3.83%	-12%	-0.62%	102%	101%	1.62%	0.66%
Nc1ccccc1-c1nnc(SCc2ccccc2F)[nH]c1=O	-8.6%	6.34%	2.02%	95.9%	89.9%	0.695%	4.24%
CCCC(=O)NC(C)c1nc2ccccc2n1C (stereo unspecified)	-18.7%	-2.34%	2.12%	101%	102%	1.45%	1.79%
CCOc1ccc(N(CC(=O)OC)S(=O)(=O)c2c(C)noc2C)cc1	3.84%	-0.545%	-1.21%	87.4%	95.1%	-0.69%	-0.31%
COc1ccc(N2C(=O)C(CC(=O)O)S/C2=C\C(C)=O)cc1 (stereo unspecified)	-7.45%	-2.82%	-0.23%	98%	99.4%	0.95%	3.43%
CCOc1ccc(C(=O)c2nc3c(n2O)CCCC3)cc1	-15%	-7.18%	0.17%	91.1%	103%	1.41%	-0.74%
CCOc1cc2[nH]c(=O)n(Cc3ccc(C(=O)NCCOC)cc3)c(=O)c2cc1OCC	-16.2%	-6.54%	-1.54%	97.8%	95.2%	0.03%	6.22%
CCn1c(C(=O)N2CCc3ccccc3C2)cc2sccc21	-11.6%	-2.25%	-0.05%	84.1%	74.5%	0.465%	4.84%
CCc1ccc(N2CCN(C(=O)c3ccc(OC)c(OC)c3)CC2)cc1	-15.2%	-8.32%	2.36%	57.3%	79%	0.975%	2.51%
CCSc1nnc(NC(=O)CSc2nc3c(c(=O)n2-c2ccccc2)SCC3)s1	-6.26%	-2.77%	-1.11%	100%	103%	2.82%	4.35%

SMILES	growth inhibition [1]	growth inhibition [2]	viability increase [3]	viability [4]	viability [5]	inhibition [6]	RAM network inhibition [7]
COC(=O)c1c(C)nc(C)c2c(=O)oc3ccccc3c12	3.52%	15.3%	0.64%	102%	104%	2.04%	1.99%
Cc1ccc2oc3c(c(=O)c2c1)C(c1ccc(F)cc1)N(CCCN1CCOCC1)C3=O (stereo unspecified)	-3.52%	-0.585%	-4.72%	91%	89.6%	0.595%	0.29%
O=C(c1ccc(CS(=O)(=O)c2ccccc2)o1)N1CCN(c2ncccn2)CC1	2.63%	-5.3%	-4.07%	104%	102%	0.185%	2.87%
O=C(CN1CCOc2ccccc21)NC1CCN(Cc2ccccc2)CC1	-5.57%	-4.21%	-3.28%	77%	85.5%	3.18%	5.65%
CCC(CO)N=CC1=C(O)C(C(=O)c2ccccc2)CCC1=O (stereo unspecified)	-10.4%	-14.8%	1.63%	96.5%	105%	0.62%	2.38%
CCOc1cc(C(=O)NCCN2CCOCC2)cc(OCC)c1OCC	-5.59%	-3.11%	-3.76%	91.3%	96.4%	-0.045%	2.61%
COCC(C)NC(=O)c1ccc(N(C)C)cc1 (stereo unspecified)	2.19%	8.57%	2.2%	104%	94.5%	2.1%	0.51%
COc1ccccc1C(=O)N1CCN(c2cccc(Cl)c2)CC1	-9.06%	-12.8%	-4.63%	15.4% (active)	20% (active)	2.75%	2.22%
O=S(=O)(c1cccs1)N1CCCc2ccccc21	-13.1%	-18.4%	-2.75%	83.5%	83.8%	1.71%	3.38%
COC(=O)C1=CN(CC2CCCO2)C=C(C(=O)OC)C1c1ccsc1 (stereo unspecified)	-22.4%	-3.27%	-4.97%	92.1%	97.5%	0.125%	4.53%
COc1cc(NC(=O)C(F)(F)F)cc(OC)c1	-10.5%	-13.3%	-0.69%	98.2%	108%	0.22%	1.3%
CCCN(CCC)C(=O)COc1cc(=O)n(CC)c2ccccc12	-17.4%	-2.75%	-1.75%	99.8%	89.3%	0.52%	0.9%
Cc1ccc(NC(=O)CSc2nnc(Cn3c(=O)sc4ccccc43)n2C)cc1Cl	-1.48%	-18.1%	-4.78%	92.3%	86.6%	1.81%	4.65%
Cc1ccc(/C=N/c2sc3c(c2C#N)CCC3)s1	-1.95%	-5.03%	-0.97%	96.1%	93.8%	1.21%	7%
Cc1c(C(=O)NCC2CCCO2)sc2nc(-c3ccccc3)cn12 (stereo unspecified)	7.17%	8.27%	0.89%	109%	95.1%	0.15%	1.08%
CCCSc1nnc2nc(C)cc(C)n12	-2.7%	1.39%	-0.95%	103%	101%	2%	-0.46%
